The values that follow come from ChEMBL document CHEMBL2146421, “Synthesis and anticonvulsant activity of some new thiazolo[3,2-a][1,3]diazepine, benzo[d]thiazolo[5,2-a][12,6]diazepine and benzo[d]oxazolo[5,2-a][12,6]diazepine analogues” (Eur J Med Chem, 2011).

Series [1] deals with Mus musculus. The series can be described thus: Anticonvulsant activity in Swiss albino mouse assessed as protection against pentylenetetrazole-induced convulsion at 1.5 mmol/kg, ip treated after 30 mins of pentylenetetrazole measured for 30 mins. In kind it is functional.
For series [2], the system named is Mus musculus. The experiment in a line: Neurotoxicity in Swiss albino mouse assessed as inability to climb up backwards in a glass tube within 30 seconds at 1.5 mmol/kg, ip measured after 15 and 25 mins by Chimney test. In kind it is toxicity, organism-based. As to conditions: in vivo. In outline:
(§1)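 Chimney test: 15 and 25 min after i.p. dosing (3.0, 1.5, 0.75, 0.375 mmol/kg), inability of mice to climb backwards up a glass tube 25 cm long, 3 cm inner diameter, within 30 s recorded as neurological deficit.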

For series [3], the system named is Mus musculus. The experiment in a line: Neurotoxicity in Swiss albino mouse assessed as effect on motor activity at 1.5 mmol/kg, ip after 30 mins. In kind it is toxicity, organism-based. The conditions noted are these: in vivo, 0.5 h. In outline:
(§2)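 Motor activity measured with an activity meter at 0 and 30 min after i.p. dosing, zero time taken as 100%.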

The subject of series [4] is Mus musculus. The experiment in a line: Hypnotic activity in Swiss albino mouse assessed as righting reflex at 1.5 mmol/kg, ip. The conditions noted are these: in vivo. In kind it is ADME, organism-based.
Series [5] in a line: Toxicity in Swiss albino mouse assessed as mortality at 1.5 mmol/kg, ip measured 7 to 11 mins before pentylenetetrazole challenge. In kind it is organism-based. As to conditions: in vivo, read-out: Activity. The essentials: (§3)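 Compounds given i.p. at 3.0, 1.5, 0.75 and 0.375 mmol/kg to 6 mice per compound. Deaths occurring before the PTZ injection were recorded. PTZ (83 mg/kg s.c.) followed 30 min after compound dosing.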

Series [6] relates to Mus musculus. The experiment in a line: Anticonvulsant activity in Swiss albino mouse assessed as protection against pentylenetetrazole-induced convulsion at 0.75 mmol/kg, ip treated after 30 mins of pentylenetetrazole measured for 30 mins. In kind it is functional.
The test system of series [7] is Mus musculus. The series can be described thus: Anticonvulsant activity in Swiss albino mouse assessed as protection against pentylenetetrazole-induced convulsion at 0.375 mmol/kg, ip treated after 30 mins of pentylenetetrazole measured for 30 mins. In kind it is functional.
The subject of series [8] is Mus musculus. The experiment in a line: Neurotoxicity in Swiss albino mouse assessed as inability to climb up backwards in a glass tube within 30 seconds at 0.75 mmol/kg, ip measured after 15 and 25 mins by Chimney test. As to conditions: in vivo. In kind it is toxicity, organism-based. In outline: as §1
The test system of series [9] is Mus musculus. The series can be described thus: Neurotoxicity in Swiss albino mouse assessed as inability to climb up backwards in a glass tube within 30 seconds at 0.375 mmol/kg, ip measured after 15 and 25 mins by Chimney test. In kind it is toxicity, organism-based. The conditions noted are these: in vivo. In outline:
as §1

The test system of series [10] is Mus musculus. The series can be described thus: Neurotoxicity in Swiss albino mouse assessed as effect on motor activity at 0.75 mmol/kg, ip after 30 mins. In kind it is toxicity, organism-based. As to conditions: in vivo, 0.5 h. The essentials: as §2
The test system of series [11] is Mus musculus. The series can be described thus: Neurotoxicity in Swiss albino mouse assessed as effect on motor activity at 0.375 mmol/kg, ip after 30 mins. As to conditions: in vivo, 0.5 h. In kind it is toxicity, organism-based. The essentials:
as §2

Series [12] relates to Mus musculus. The series can be described thus: Hypnotic activity in Swiss albino mouse assessed as righting reflex at 0.75 mmol/kg, ip. In kind it is ADME, organism-based. As to conditions: in vivo.
In series [13] the test system is Mus musculus. The experiment in a line: Hypnotic activity in Swiss albino mouse assessed as righting reflex at 0.375 mmol/kg, ip. In kind it is ADME, organism-based. As to conditions: in vivo.
Series [14] is described as follows: Toxicity in Swiss albino mouse assessed as mortality at 0.75 mmol/kg, ip measured 7 to 11 mins before pentylenetetrazole challenge. In kind it is organism-based. The conditions noted are these: in vivo, read-out: Activity. In outline: as §3
A short description of series [15]: Toxicity in Swiss albino mouse assessed as mortality at 0.375 mmol/kg, ip measured 7 to 11 mins before pentylenetetrazole challenge. In kind it is organism-based. The conditions noted are these: in vivo, read-out: Activity. The essentials:
as §3

`O=C1CCCN2C=CSC2=N1`: the Activity in series [1], in [2], in [3] and in series [4] was 0% in each case. In series [5], the mortality was 33%.

With `O=C1CCCN2C=C(Br)SC2=N1`, the Activity is on record as 30% in series [1]; 0% in series [6]; 0% in series [7]; 80% in series [2]; 40% in series [8]; 10% in [9]. Moreover, the Activity was found to be 12% in [3]; 13% in series [10]; 15% in [11]; 30% in series [4]; 0% in series [12]; 0% in series [13]. The mortality in series [5], in series [14] and in series [15] was 0% throughout.

In the case of `S=C1CCCN2C=CSC2=N1`, the Activity worked out at 0% in [1]; 0% in series [6]; 0% in [7]; 100% in series [2]; 30% in series [8]; 10% in series [9]. The Activity in [3] turned out to be 11%; in series [10] it was 26%; in series [11], 30%; in series [4], 0%; in series [12], 0%; in series [13], 0%. Besides, the mortality is 50% in series [5], 10% in [14] and 0% in [15].
